The subject of one test is CCRF-CEM. The test can be described thus: Cytotoxicity against human CCRF-CEM cells after 72 hrs by XTT assay. The class given is functional, cell-based. The essentials: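 CCRF-CEM leukaemia cells in RPMI 1640 with 2 mM glutamine and 10% FBS, 37 °C, 5% CO2. Seeded at 10 000 cells/well and exposed for 72 h to at least eight concentrations, freshly diluted from DMSO into medium (vehicle 0.5% DMSO). XTT with electron coupling reagent was read after 4 h. IC50 came from a four-parameter logistic fit over two passages × three wells; six independent experiments.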
A general note: Formazan colour is commonly taken as a measure of viable cells.

For another test, the system named is MDA-MB-231. The test can be described thus: Cytotoxicity against human MDA-MB-231 cells after 72 hrs by XTT assay. As to conditions: MDA-MB-231, 72 h. Type of test: functional, cell-based. The method, boiled down:
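MDA-MB-231 breast cancer cells, RPMI 1640 with 2 mM glutamine and 10% FBS, 37 °C in 5% CO2. Seeded at 5000 cells/well, adhered overnight, then 72 h exposure over at least eight concentrations with 0.5% DMSO vehicle. XTT readout after 1.5 h. Four-parameter logistic IC50 from two passages each in three wells; mean ± SEM of six experiments.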

The subject of another test is U-251. The test can be described thus: Cytotoxicity against human U251 cells after 72 hrs by XTT assay. Type of test: functional, cell-based. The following applies: U-251, 72 h. The essentials: (§1)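 U251 glioblastoma and HCT 116 colon cells grown in high-glucose DMEM with 2 mM glutamine and 10% FBS. 5000 cells/well attached overnight, then received at least eight concentrations for 72 h (0.5% DMSO vehicle). XTT read 1.5 h after addition. IC50 by four-parameter logistic fit; two passages × three wells, six independent experiments, mean ± SEM.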

The next test relates to HCT-116. Kind of test: Cytotoxicity against human HCT116 cells after 72 hrs by XTT assay. The class given is functional, cell-based. The following applies: HCT-116, 72 h. The essentials:
as §1

The nature of test [1]: Cytotoxicity against human SBcl2 cells after 72 hrs by XTT assay. The class given is functional, cell-based. The following applies: SBcl2, 72 h. The method, boiled down: (§2)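 Melanoma lines (SBcl2, WM35, WM9, WM164) kept in RPMI 1640 with 2 mM glutamine and 2% FBS, 37 °C, 5% CO2. Plated at 5000 cells/well overnight and treated 72 h across at least eight concentrations (freshly diluted from DMSO; vehicle 0.5% DMSO). XTT absorbance read after 1.5 h. IC50 from four-parameter logistic curves; two passages in triplicate, six experiments, mean ± SEM.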

Test [2] is described as follows: Cytotoxicity against human WM35 cells after 72 hrs by XTT assay. Type of test: functional, cell-based. As to conditions: WM35, 72 h. The essentials: as §2
Test [3] is described as follows: Cytotoxicity against human WM9 cells after 72 hrs by XTT assay. Type of test: functional, cell-based. The following applies: WM9, 72 h. The essentials: as §2
Test [4] is described as follows: Cytotoxicity against human WM164 cells after 72 hrs by XTT assay. The class given is functional, cell-based. The following applies: WM164, 72 h. The method, boiled down: as §2
The test system of test [5] is MRC5. Kind of test: Cytotoxicity against human MRC5 cells after 72 hrs by XTT assay. Type of test: cell-based. The following applies: MRC5, 72 h. The method, boiled down:
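MRC-5 lung fibroblasts in MEM with 2 mM glutamine and 10% FBS. Seeded at 10 000 cells/well, attached overnight, then treated 72 h with at least eight concentrations (DMSO stock diluted in medium, 0.5% DMSO vehicle). XTT was added and read 1.5 h later. IC50 came from a four-parameter logistic curve; two passages × triplicate wells, six independent experiments, mean ± SEM.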

For test [6], the system named is MRC5. The test can be described thus: Selectivity ratio of IC50 for human MRC5 cells to IC50 for human CCRF-CEM cells. The essentials:
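The ratio uses XTT viability IC50s from a 72 h exposure. MRC-5 fibroblasts were grown in MEM and CCRF-CEM cells in RPMI 1640, both with 10% FBS; both were seeded at 10 000 cells/well. XTT was read after 1.5 h (MRC-5) or 4 h (CCRF-CEM). IC50s came from four-parameter logistic fits over at least eight concentrations, six independent experiments.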

The subject of test [7] is SBcl2. Kind of test: Induction of morphological changes in human SBcl2 cells assessed as less density and round shape phenotype with fewer dendrites of cells at IC50 after 24 to 48 hrs. The class given is functional, cell-based.
Another test deals with WM35. Kind of test: Induction of morphological changes in human WM35 cells assessed as less density and round shape phenotype with fewer dendrites of cells at IC50 after 24 to 48 hrs. Type of test: functional, cell-based.
The test system of the next test is WM9. The test can be described thus: Induction of morphological changes in human WM9 cells assessed as less density and round shape phenotype with fewer dendrites of cells at IC50 after 24 to 48 hrs. Type of test: functional, cell-based.
Test [8] relates to WM164. Kind of test: Induction of morphological changes in human WM164 cells assessed as less density and round shape phenotype with fewer dendrites of cells at IC50 after 24 to 48 hrs. The class given is functional, cell-based.
Test [9] in a line: Cell cycle arrest in human WM9 cells assessed as accumulation at G2/M phase at IC50 after 12 to 72 hrs using propidium iodide staining by FACS analysis. The class given is functional, cell-based. The method, boiled down: (§3)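 Melanoma lines were kept in RPMI 1640 with 2 mM L-glutamine, 2% FBS and penicillin/streptomycin at 37 °C under 5% CO2. Cells were exposed for 12–72 h, with 0.5% DMSO vehicle controls, then trypsinized. 5 × 10^5 cells were fixed in ice-cold 70% EtOH for 10 min at 4 °C, washed in PBS and stained with PI/RNase A for 15 min at 37 °C. Phases were read by flow cytometry; n = 3 means.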
Background: Flow cytometry measures light scatter and fluorescence of single cells or particles in a stream.

Test [10] in a line: Cell cycle arrest in human WM164 cells assessed as accumulation at G2/M phase at IC50 after 12 to 72 hrs using propidium iodide staining by FACS analysis. The class given is functional, cell-based. The essentials: as §3
Test [11] is described as follows: Cell cycle arrest in human SBcl2 cells assessed as increase of cells accumulation at S phase at IC50 after 12 to 72 hrs using propidium iodide staining by FACS analysis. The class given is functional, cell-based. The essentials:
as §3

Test [12] in a line: Cell cycle arrest in human WM35 cells assessed as increase of cells accumulation at S phase at IC50 after 12 to 72 hrs using propidium iodide staining by FACS analysis. Type of test: functional, cell-based. The method, boiled down: as §3
A short description of test [13]: Induction of apoptosis in human WM9 cells assessed as accumulation at sub-G1 phase at IC50 after 24 […].
Test [14] can be described thus: Induction of apoptosis in human WM35 cells assessed as accumulation at sub-G1 phase at IC50 after 24 […].
The test system of test [15] is SBcl2. The test can be described thus: Induction of apoptosis in human SBcl2 cells assessed as accumulation at sub-G1 phase at IC50 after 24 […].
Test [16] concerns WM164. The test can be described thus: Induction of apoptosis in human WM164 cells assessed as increased accumulation at sub-G1 phase at IC50 after 24 […].

From ChEMBL document CHEMBL2046340, “Naphthoquinones from Onosma paniculata induce cell-cycle arrest and apoptosis in melanoma Cells” (J Nat Prod, 2012) come the findings set out here.

pIC50: −log10 of the molar value. Active and inactive are the calls of the source. The calls are words filed in the database; no cut-off is given here.

By pIC50 is commonly meant the negative decadic logarithm of the IC50, by convention in mol/L. A high value points to a low IC50. As for `CC(=O)O[C@H](CC=C(C)C)C1=CC(=O)c2c(O)ccc(O)c2C1=O` [ACETYLSHIKONIN], the pIC50 in the test on CCRF-CEM was 6.00; in the test on MDA-MB-231 it was 4.95; with U-251, 4.80; in the test with HCT-116 it was 5.05; in test [1], 4.89; in [2], 4.51. The pIC50 in [3] is 4.63; in test [4], 4.15; in the test with MRC5 [5] it was 5.59. The Ratio IC50 in the test with MRC5 [6] was determined as 2.6.
For `CC(C)=CC[C@@H](OC(=O)C=C(C)C)C1=CC(=O)c2c(O)ccc(O)c2C1=O` [DIMETHYLACRYLSHIKONIN], the pIC50 in the test on CCRF-CEM is 5.72; with MDA-MB-231, 4.63; in the test on U-251, 4.51; with HCT-116, 4.70; in test [1], 5.96; in test [2], 5.64. Further, the negative-log IC50 (pIC50) was 5.57 in test [3], 5.08 in test [4] and 5.62 with MRC5 [5]. In the test on MRC5 [6], the Ratio IC50 amounted to 1.3. Moreover, the result (with SBcl2 [7]; in the test with WM35; in the test on WM9; in the test on WM164 [8]; in test [9]; in [10]) was Active. The result in test [11] and in [12] was Active. Also, the Activity (in test [13]; in test [14]; in the test on SBcl2 [15]; with WM164 [16]) was 20% in each case.
With `CC(C)=CC[C@@H](OC(=O)CC(C)(C)O)C1=CC(=O)c2c(O)ccc(O)c2C1=O` [BETA-HYDROXYISOVALERYLSHIKONIN], the pIC50 with CCRF-CEM was 6.22; with MDA-MB-231, 5.34; in the test on U-251 it was 4.63; with HCT-116 it was 5.39; in test [1] it was 5.08; in test [2] it was 4.89. For the same molecule, the pIC50 in [3] was 4.90; in test [4], 4.51; in the test with MRC5 [5], 5.41. In addition, the “Ratio IC50” value in the test with MRC5 [6] came to 6.
On to `CC[C@]1(O)C[C@@H]2CN(CCc3c([nH]c4ccccc34)[C@@](C(=O)OC)(c3cc4c(cc3OC)N(C)[C@H]3[C@@](O)(C(=O)OC)[C@H](OC(C)=O)[C@]5(CC)C=CCN6CC[C@]43[C@@H]65)C2)C1` [VINBLASTINE], for which the negative-log IC50 (pIC50) with CCRF-CEM was 8.03; in the test with MDA-MB-231 it was 7.51; with U-251, 8.09; in the test with HCT-116, 8.06; in test [1], 7.96; in test [2], 8.46. For the same molecule, the pIC50 in test [3] was 7.82; in test [4], 8.38; with MRC5 [5], 7.62.
